Results from ChEMBL document CHEMBL4138311, “Antitumorigenic Properties of Omega-3 Endocannabinoid Epoxides” (J Med Chem, 2018).
The source made the active and inactive calls. The calls are words filed in the database; no cut-off is given here.

Assays:
MG-63 [1] = experiment: Cell cycle arrest in human MG63 cells assessed as accumulation at S phase after 24 hrs by propidium iodide-staining based flow cytometry (reference value: 20.2 +/- 1.8%); format: functional
[2] = molecular target: T1, Fatty-acid amide hydrolase 1 (Sus scrofa, UniProt Q9TUI8); experiment: Drug metabolism in pig forebrain membranes assessed as FAAH-mediated 10,11-EDP formation by measuring hydrolysis rate per mg protein at 20 uM after 40 mins by LC-MS/MS analysis; format: ADME, cell membranes, Membrane
T1 sequence (Q9TUI8 whole entry): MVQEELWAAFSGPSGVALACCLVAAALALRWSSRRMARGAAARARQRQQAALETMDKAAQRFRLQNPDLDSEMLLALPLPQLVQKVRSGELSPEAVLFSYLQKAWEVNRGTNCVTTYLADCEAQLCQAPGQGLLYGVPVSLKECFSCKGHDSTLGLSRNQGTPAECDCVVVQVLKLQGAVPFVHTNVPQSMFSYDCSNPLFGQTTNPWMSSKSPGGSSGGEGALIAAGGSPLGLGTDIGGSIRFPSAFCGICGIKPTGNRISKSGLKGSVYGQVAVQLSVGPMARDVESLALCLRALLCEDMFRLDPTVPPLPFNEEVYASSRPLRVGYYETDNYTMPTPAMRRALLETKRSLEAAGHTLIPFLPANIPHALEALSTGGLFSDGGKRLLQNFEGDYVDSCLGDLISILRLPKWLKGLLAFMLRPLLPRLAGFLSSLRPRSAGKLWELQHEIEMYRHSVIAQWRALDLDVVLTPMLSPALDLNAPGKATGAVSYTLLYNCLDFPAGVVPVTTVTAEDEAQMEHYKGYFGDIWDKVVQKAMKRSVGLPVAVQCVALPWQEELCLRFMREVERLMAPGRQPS
In short: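 Each 0.5 mL reaction held 5 µg membrane protein in the same buffer with 20 µM amide. Reactions were stopped at 40 min with methanol containing 1 mM PMSF and centrifuged. The supernatant was run on C18 LC-MS/MS, negative ESI, MRM for 10,11-EDP (m/z 343.0).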

HOS [3] = experiment: Cell cycle arrest in human HOS cells assessed as accumulation at G1 phase after 24 hrs by propidium iodide-staining based flow cytometry (reference value: 47.8 +/- 0.7%); format: functional
143B [4] = experiment: Cell cycle arrest in human 143B cells assessed as accumulation at G2 phase after 24 hrs by propidium iodide-staining based flow cytometry (reference value: 17.2 +/- 2.3%); format: functional
MG-63 [5] = experiment: Cell cycle arrest in human MG63 cells assessed as accumulation at G2 phase after 24 hrs by propidium iodide-staining based flow cytometry (reference value: 16.9 +/- 0.01%); format: functional
HUVEC [6] = experiment: Anti-angiogenic activity in HUVEC assessed as inhibition of tube formation at 0.5 to 1 uM after 5 hrs by fluorescent microscopy based matrigel assay; format: functional, cell-based; settings: Homo sapiens
In short: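 HUVEC at passage 2 were grown to 80% confluency, and 15,000 cells were plated on Matrigel pre-set 1 h at 37 °C. Cells got vehicle, 0.5 or 1 μM compound, with no-matrix and vinblastine controls, in duplicate wells for 5 h at 37 °C. After washing, cells were stained 30 min at 37 °C. Fluorescence images were scored for tube formation with an angiogenesis analyzer.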

HOS [7] = experiment: Cell cycle arrest in human HOS cells assessed as accumulation at G2 phase after 24 hrs by propidium iodide-staining based flow cytometry (reference value: 15.1 +/- 0.97%); format: functional
MG-63 [8] = experiment: Cell cycle arrest in human MG63 cells assessed as accumulation at G1 phase after 24 hrs by propidium iodide-staining based flow cytometry (reference value: 62.9 +/- 1.8%); format: functional
HUVEC [9] = experiment: Cytotoxicity against HUVEC assessed as reduction in cell viability at 1 uM after 24 hrs by cell-titer blue assay; format: cell-based; settings: human
143B [10] = experiment: Cell cycle arrest in human 143B cells assessed as accumulation at G1 phase after 24 hrs by propidium iodide-staining based flow cytometry (reference value: 56.2 +/- 2.7%); format: functional
HOS [11] = experiment: Induction of apoptosis in human HOS cells at 12.5 by Annexin V-FITC/propidium iodide double staining based flow cytometry relative to control; format: functional
143B [12] = experiment: Cell cycle arrest in human 143B cells assessed as accumulation at S phase after 24 hrs by propidium iodide-staining based flow cytometry (reference value: 26.6 +/- 0.4%); format: functional
HOS [13] = experiment: Cell cycle arrest in human HOS cells assessed as accumulation at S phase after 24 hrs by propidium iodide-staining based flow cytometry (reference value: 37.1 +/- 1.6%); format: functional
143B [14] = experiment: Induction of apoptosis in human 143B cells at 12.5 by Annexin V-FITC/propidium iodide double staining based flow cytometry relative to control; format: functional
MG-63 [15] = experiment: Induction of apoptosis in human MG63 cells at 12.5 by Annexin V-FITC/propidium iodide double staining based flow cytometry relative to control; format: functional
143B [16] = experiment: Cytotoxicity against human 143B cells assessed as reduction in cell viability at 12.5 uM after 24 hrs by cell-titer blue assay; format: functional, cell-based
143B [17] = experiment: Cytotoxicity against human 143B cells assessed as reduction in cell viability at 25 uM after 24 hrs by cell-titer blue assay; format: functional, cell-based
143B [18] = experiment: Induction of apoptosis in human 143B cells at 12.5 in presence of AM 630 by Annexin V-FITC/propidium iodide double staining based flow cytometry relative to control; format: functional
143B [19] = experiment: Antimigratory activity in human 143B cells at 5 uM measured after 10 hrs by wound-healing assay; format: functional, cell-based
In short: (§1)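 A confluent monolayer of HOS, 143B or MG63 cells (DMEM, 10% FBS) was scratched with a pipette tip, then given fresh medium with 5 μM compound or vehicle at 37 °C, 5% CO₂. Images were taken every 2 h and wound area normalized to 100% at 0 h. Results are the ratio of wound remaining, treated to control, at 6 and 10 h.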

HOS [20] = experiment: Antimigratory activity in human HOS cells at 5 uM after 6 to 10 hrs by wound-healing assay; format: functional, cell-based; in short: as §1
MG-63 [21] = experiment: Antimigratory activity in human MG63 cells at 5 uM measured after 10 hrs by wound-healing assay; format: functional, cell-based; in short: as §1
143B [22] = experiment: Induction of apoptosis in human 143B cells at 12.5 in presence of rimonabant by Annexin V-FITC/propidium iodide double staining based flow cytometry relative to control; format: functional
MG-63 [23] = experiment: Antimigratory activity in human MG63 cells at 5 uM measured after 6 hrs by wound-healing assay; format: functional, cell-based; in short: as §1
Cannabinoid receptor 2 = Cannabinoid receptor 2 (Homo sapiens, UniProt P34972); experiment: Agonist activity at N-terminal FLAG-tagged human CB2 receptor transfected in human HTLA cells assessed as induction of beta-arrestin-recruitment after 8 to 14 hrs by bright-glo luminescence based assay; format: functional, cell-based
In short: (§2)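 HTLA cells (DMEM, 10% FBS, puromycin 2 μg/mL, hygromycin B 100 μg/mL) were seeded at 20,000 per well on poly-L-lysine and transfected after 18–24 h with CNR1 or CNR2 Tango plasmid, 0.1 μg/well. After 36–48 h they were starved 4 h in 1% dialyzed FBS, or 30 min with 1 μM AUDA for epoxides. Log-dose compound was added for 8–14 h, then Bright-Glo luminescence read. RLU was normalized to % receptor response and fitted to a dose-response curve.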

143B [24] = experiment: Antimigratory activity in human 143B cells at 5 uM measured after 10 hrs in presence of CB1 receptor antagonist rimonabant by wound-healing assay; format: functional, cell-based
Cannabinoid receptor 1 = Cannabinoid receptor 1 (Homo sapiens, UniProt P21554); experiment: Agonist activity at N-terminal FLAG-tagged human CB1 receptor transfected in human HTLA cells assessed as induction of beta-arrestin-recruitment after 8 to 14 hrs by bright-glo luminescence based assay; format: functional, cell-based; in short: as §2
Chain of Cannabinoid receptor 1 (P21554 whole entry): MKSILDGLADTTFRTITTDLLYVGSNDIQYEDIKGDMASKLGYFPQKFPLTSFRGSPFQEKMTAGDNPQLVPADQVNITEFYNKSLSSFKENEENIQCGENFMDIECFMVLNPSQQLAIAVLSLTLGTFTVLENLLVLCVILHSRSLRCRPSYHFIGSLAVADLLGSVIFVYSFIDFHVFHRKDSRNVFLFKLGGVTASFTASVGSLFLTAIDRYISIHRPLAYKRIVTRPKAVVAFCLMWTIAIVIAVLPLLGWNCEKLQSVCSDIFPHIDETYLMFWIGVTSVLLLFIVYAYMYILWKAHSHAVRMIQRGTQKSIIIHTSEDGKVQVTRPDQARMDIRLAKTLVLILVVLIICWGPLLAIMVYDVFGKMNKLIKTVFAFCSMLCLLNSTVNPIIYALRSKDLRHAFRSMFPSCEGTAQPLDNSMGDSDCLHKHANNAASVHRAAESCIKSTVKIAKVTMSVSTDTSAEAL

Chain of Cannabinoid receptor 2 (P34972 whole entry): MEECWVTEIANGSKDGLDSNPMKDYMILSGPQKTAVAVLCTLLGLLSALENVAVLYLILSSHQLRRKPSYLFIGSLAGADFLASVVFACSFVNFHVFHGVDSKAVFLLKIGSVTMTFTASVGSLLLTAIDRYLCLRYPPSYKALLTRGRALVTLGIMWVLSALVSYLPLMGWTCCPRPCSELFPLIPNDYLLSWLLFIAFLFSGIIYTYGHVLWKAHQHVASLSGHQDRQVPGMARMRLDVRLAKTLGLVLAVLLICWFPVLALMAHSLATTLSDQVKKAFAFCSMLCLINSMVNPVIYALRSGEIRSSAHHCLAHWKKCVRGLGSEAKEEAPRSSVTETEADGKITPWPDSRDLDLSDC

## CC/C=C\C/C=C\C/C=C\CC1OC1C/C=C\C/C=C\CCC(=O)NC(C)CO (configuration not stated)
MG-63 [1]
  Activity: 10.8%
[2]
  Drug metabolism: 0.99 pmol/min
HOS [3]
  Activity: 55.8%
143B [4]
  Activity: 8.1%
MG-63 [5]
  Activity: 12.5%
HUVEC [6]
  Activity: Active
HOS [7]
  Activity: 20%
MG-63 [8]
  Activity: 76.7%
HUVEC [9]
  Activity: Non-Toxic
143B [10]
  Activity: 50.1%
HOS [11]
  Activity: 20.2%
143B [12]
  Activity: 41.8%
HOS [13]
  Activity: 24.3%
143B [14]
  Activity: 18.8%
MG-63 [15]
  Activity: 17.5%

## CC/C=C\CC1OC1C/C=C\C/C=C\C/C=C\C/C=C\CCC(=O)NCCO (configuration not stated)
143B [16]
  Activity: inactive
143B [17]
  Activity: Active

## CC/C=C\C/C=C\C/C=C\C/C=C\CC1OC1C/C=C\CCC(=O)NCCO (configuration not stated)
143B [16]
  Activity: Active
143B [18]
  Activity: 10.1%
143B [19]
  Activity: inactive
143B [17]
  Activity: Active
HOS [11]
  Activity: 17.1%
HOS [20]
  Activity: inactive
MG-63 [21]
  Activity: Active
143B [22]
  Activity: 14.6%
143B [14]
  Activity: 8.75%
MG-63 [15]
  Activity: 16.4%

## CCC1OC1C/C=C\C/C=C\C/C=C\C/C=C\C/C=C\CCC(=O)NCCO (configuration not stated)
143B [16]
  Activity: inactive
143B [17]
  Activity: Active

## CC/C=C\C/C=C\C/C=C\CC1OC1C/C=C\C/C=C\CCC(=O)NC1CC1 (configuration not stated)
MG-63 [1]
  Activity: 23.1%
[2]
  Drug metabolism: 5.17 pmol/min
HOS [3]
  Activity: 54.4%
143B [4]
  Activity: 22.9%
MG-63 [5]
  Activity: 16.9%
HUVEC [6]
  Activity: Active
HOS [7]
  Activity: 15.1%
MG-63 [8]
  Activity: 59.6%
HUVEC [9]
  Activity: Non-Toxic
143B [10]
  Activity: 54.2%
HOS [11]
  Activity: 27.2%
143B [12]
  Activity: 22.9%
HOS [13]
  Activity: 30.5%
143B [14]
  Activity: 21.3%
MG-63 [15]
  Activity: 17.1%

## CC/C=C\C/C=C\C/C=C\CC1OC1C/C=C\C/C=C\CCC(=O)NCCCO (configuration not stated)
MG-63 [1]
  Activity: 19%
HOS [3]
  Activity: 62.2%
143B [4]
  Activity: 23.7%
MG-63 [5]
  Activity: 17.5%
HUVEC [6]
  Activity: Active
HOS [7]
  Activity: 17.1%
MG-63 [8]
  Activity: 63.5%
HUVEC [9]
  Activity: Non-Toxic
143B [10]
  Activity: 52.2%
HOS [11]
  Activity: 17.1%
143B [12]
  Activity: 24%
HOS [13]
  Activity: 20.7%
143B [14]
  Activity: 25.7%
MG-63 [15]
  Activity: 15.2%

## CC/C=C\C/C=C\CC1OC1C/C=C\C/C=C\C/C=C\CCC(=O)NCCO (configuration not stated)
143B [16]
  Activity: Active
143B [18]
  Activity: 9.2%
143B [19]
  Activity: inactive
MG-63 [23]
  Activity: inactive
143B [17]
  Activity: Active
HOS [11]
  Activity: 19.6%
HOS [20]
  Activity: inactive
MG-63 [21]
  Activity: Active
143B [22]
  Activity: 13.03%
143B [14]
  Activity: 9.95%
MG-63 [15]
  Activity: 16.9%

## CC/C=C\C/C=C\C/C=C\CC1OC1C/C=C\C/C=C\CCC(=O)NCCO (configuration not stated)
143B [16]
  Activity: Active
MG-63 [1]
  Activity: 17.9%
143B [18]
  Activity: 10.9%
[2]
  Drug metabolism: 30 pmol/min
143B [19]
  Activity: Active
HOS [3]
  Activity: 67.2%
143B [4]
  Activity: 21.1%
MG-63 [5]
  Activity: 14.4%
HUVEC [6]
  Activity: Active
Cannabinoid receptor 2
  EC50: 22.5 nM
HOS [7]
  Activity: 12.4%
143B [17]
  Activity: Active
143B [24]
  Activity: inactive
MG-63 [8]
  Activity: 67.7%
HUVEC [9]
  Activity: Non-Toxic
143B [10]
  Activity: 50.7%
HOS [11]
  Activity: 31.1%
143B [12]
  Activity: 28.9%
Cannabinoid receptor 1
  EC50: 0.43 nM
HOS [13]
  Activity: 20.3%
143B [22]
  Activity: 7.44%
143B [14]
  Activity: 17.92%
MG-63 [15]
  Activity: 26.6%
